APJ ag: APJ receptor agonism; P35414; AID 2520; activation, % at 20 µM; CHO-K1 APJ PathHunter beta-arrestin, luminescence; 0% DMSO wells, 100% apelin; hit rate 0.11% among 330,000;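 active = activation more than six SD over the plate average, tested at 20 µM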;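 also: 0% = DMSO alone and 100% = apelin-13 at 10 nM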
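Assay system: CHO-K1 cells stably expressing ProLink-tagged human APJ and arrestin–beta-gal acceptor. Compound dosing: 20 µM single point, 1% DMSO. Times: 16-18 h seeding, 90 min dark compound exposure, 60 min detection. Detection: beta-gal luminescence. Evaluation: APJ–arrestin association signal. Controls: negative DMSO alone, positive Apelin-13 at 10 nM.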
APJ antagonist: blocks the human apelin receptor APJ; CHO-K1 APJ beta-arrestin complementation, luminescence; inhibition, % at 20 µM; hit rate 0.32% among 330,000;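 active = inhibition above about 40% at 20 µM, limit read from the data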;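 also: cells challenged with 10 nM apelin-13 agonist together with compound; plate controls were apelin-13 plus DMSO wells for no effect and DMSO wells lacking apelin-13 for full effect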
CXCR6 block: CXCR6 (human) receptor inhibition; O00574; hit rate 0.36% among 360,000; inhibition, % at 20 µM; CHO-K1 PathHunter CXCR6 beta-arrestin, luminescence; in the data active = inhibition above about 34%, passing the limit was not always enough;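 also: antagonist mode with CXCL16 agonist at 10 nM final; 0% = 10 nM CXCL16 with DMSO and 100% = unstimulated wells without agonist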
CCR6 antagonist: blocks CCL20-driven beta-arrestin recruitment at human CCR6. P51684. CHO-K1 CCR6 PathHunter beta-arrestin, luminescence, CCL20-stimulated. inhibition, % at 20 µM. hit rate 0.49% among 340,000;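 active = compounds whose inhibition of the agonist-driven luminescence signal at 20 µM reaches about 50%, limit read from the data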;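 also: cells stimulated with CCL20 at 14 nM final; plate controls were DMSO with CCL20 for no effect and DMSO without agonist for full effect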
Target sequence (P51684 whole entry, looked up): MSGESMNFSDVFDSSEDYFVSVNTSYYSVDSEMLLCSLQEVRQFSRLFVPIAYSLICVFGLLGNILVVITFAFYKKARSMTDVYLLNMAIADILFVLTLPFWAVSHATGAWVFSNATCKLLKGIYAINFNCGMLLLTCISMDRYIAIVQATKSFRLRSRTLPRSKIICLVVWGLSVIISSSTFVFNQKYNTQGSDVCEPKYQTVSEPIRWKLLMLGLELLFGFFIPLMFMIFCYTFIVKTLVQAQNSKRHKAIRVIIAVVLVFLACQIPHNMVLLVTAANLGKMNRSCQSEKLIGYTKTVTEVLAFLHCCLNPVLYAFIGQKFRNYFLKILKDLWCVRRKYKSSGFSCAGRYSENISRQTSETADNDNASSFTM
EBI2 antag: EBI2 (human) antagonism. EBI2 beta-arrestin recruitment, luminescence, 7a,25-OHC stimulated. inhibition, % at 5 µM. hit rate 0.81% among 360,000. AID 651636; in the data active = inhibition above about 38%;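 also: enzyme fragment complementation signal reports receptor beta-arrestin coupling in cells; 0% = agonist plus DMSO wells and 100% = wells without agonist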
APJ ag conf: confirmation of human APJ apelin receptor agonists. shares compounds with APJ ag. CHO-K1 APJ PathHunter beta-arrestin, luminescence. activation, % at 20 µM. hit rate 10% among 310;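 active = activation above 40%, taking the highest of four retests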;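 also: plate controls were DMSO wells for no effect and apelin-13 at 10 nM for full effect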
Numbers without * were called inactive. An excerpt weighted towards active compounds, which were near 1.5% of everything screened.

For COC(=O)CC/C(O)=C1\C(=O)CC(C)(C)CC1=NCCc1nc2ccccc2[nH]1 the results were APJ ag 1, APJ antagonist -8, CXCR6 block 9, CCR6 antagonist -2 and EBI2 antag 3.
For CCOC(=O)Cn1nc(-c2ccc(Cl)cc2)cc1N the results were APJ ag -3, APJ antagonist 13, CXCR6 block -14, CCR6 antagonist 1 and EBI2 antag -3.
`O=C(NCCCc1ccccc1)C1CCC(=O)N(Cc2ccc(Cl)cc2)C1` (stereo not drawn) gave APJ ag 0, APJ antagonist 3, CXCR6 block -2, CCR6 antagonist 5 and EBI2 antag 35.
Screening CS(=O)(=O)c1cnc(-c2ccccc2)nc1Sc1ccc(F)cc1 returned APJ ag 18*, APJ antagonist -17, CXCR6 block 0, CCR6 antagonist -3, EBI2 antag -23 and APJ ag conf 13.
`CC1(C(=O)NCc2cccc(C(F)(F)F)c2)CCN1CCc1ccccc1` (stereo not drawn) gave CXCR6 block 2 and EBI2 antag 10.
`Cc1nn(-c2ccccc2)c(Cl)c1C(=O)N1CCN(c2ncnc3c2cnn3-c2ccccc2)CC1` gave APJ ag 18*, APJ antagonist -39, CXCR6 block 7, CCR6 antagonist -23, EBI2 antag -67 and APJ ag conf 30.
Cc1cccc(Cc2cnc(N3C(=N)SC(c4ccccc4)C3=O)s2)c1 (stereo not drawn) was read as APJ ag 0, APJ antagonist -4, CXCR6 block 15, CCR6 antagonist 40 and EBI2 antag -6.
`CC1=C(C(=O)OCc2ccc3c(c2)OCO3)C(c2ccc(F)cc2)NC(=O)N1` (stereo not drawn) gave APJ ag 29*, APJ antagonist 7, CXCR6 block 4, CCR6 antagonist -6, EBI2 antag 2 and APJ ag conf 9.
Screening O=C1S/C(=C\c2ccc(O)c([N+](=O)[O-])c2)C(=O)N1c1ccccc1Cl returned APJ ag -4, APJ antagonist 33, CXCR6 block 38, CCR6 antagonist 30 and EBI2 antag 4.
For CCCCc1ccc(N/C(N)=N/c2nc(C)cc(C)n2)cc1 the results were APJ ag 43*, APJ antagonist -28, CXCR6 block 3, CCR6 antagonist -2, EBI2 antag -18 and APJ ag conf 17.
For CC1=NOC(=O)/C1=C\c1ccc(-c2cc(Cl)ccc2Cl)o1 the results were APJ ag 66*, APJ antagonist -7, CXCR6 block 57*, CCR6 antagonist 74*, EBI2 antag 2 and APJ ag conf 13.
Screening O=[N+]([O-])c1ccc(/C=N/n2c(COc3ccccc3)n[nH]c2=S)cc1 returned APJ ag 14*, APJ antagonist -19, CXCR6 block 2, CCR6 antagonist 17, EBI2 antag 8 and APJ ag conf 8.
Cc1ccc(-n2nnc3c(=O)oc4ccccc4c32)cc1 was read as APJ ag 32*, APJ antagonist -28, CXCR6 block 24, CCR6 antagonist -15, EBI2 antag -19 and APJ ag conf 37.
CC(C)C[C@H]1CN([C@@H](CC(C)C)CN2CCC[C@@H]2CN2C(=S)NC[C@@H]2Cc2ccc(O)cc2)C(=S)N1CCc1ccccc1 was read as CXCR6 block 13 and EBI2 antag 31.
Screening CCOc1ccc(-n2c(C)nc(O)c2N=Nc2ccccc2)cc1 returned APJ ag -6, APJ antagonist 9, CXCR6 block 11, CCR6 antagonist 13 and EBI2 antag 5.
Screening COC(=O)c1ccc2c(=O)n(CCCCCC(=O)N3CCN(c4ccc(F)cc4)CC3)c(=O)[nH]c2c1 returned APJ ag 47*, APJ antagonist -35, CXCR6 block -10, CCR6 antagonist -8, EBI2 antag -34 and APJ ag conf 35.
`C=CCn1c(SCC(=O)N2CCN(c3ccccc3)CC2)nc2c([nH]c3ccccc32)c1=O` gave APJ ag 65*, APJ antagonist -17, CXCR6 block 2, CCR6 antagonist 0, EBI2 antag -5 and APJ ag conf 11.
Cc1c(C(=O)Nc2cccc(C(F)(F)F)c2)oc2ccc(S(=O)(=O)N3CCOCC3)cc12 was read as APJ ag 21*, APJ antagonist -18, CXCR6 block -6, CCR6 antagonist -17, EBI2 antag -26 and APJ ag conf 17.
`COc1ccc(-c2coc3c(C(=O)Nc4cccc(NS(C)(=O)=O)c4)cccc23)c(C)c1` gave CXCR6 block -1 and EBI2 antag 3.
COc1ccc(-c2cc(-c3ccccc3)nc3ncnn23)cc1 was read as APJ ag 0, APJ antagonist 3, CXCR6 block -1, CCR6 antagonist 3 and EBI2 antag 5.
For O=C(Nc1nc(-c2ccccc2)cs1)C1CCCN(S(=O)(=O)c2cccc([N+](=O)[O-])c2)C1 (stereo not drawn) the results were APJ ag -1, APJ antagonist -12, CXCR6 block -15, CCR6 antagonist 5 and EBI2 antag 1.
COc1cccc2sc3ccc(NCCC4CCCN4C)cc3c(=O)c12 (stereo not drawn) was read as APJ ag 53*, APJ antagonist -124, CXCR6 block -21, CCR6 antagonist 15, EBI2 antag -4 and APJ ag conf 1.
OCC1(CCc2ccccc2)CCN(Cc2cccn2-c2cccnc2)CC1 was read as APJ ag -4, APJ antagonist 4, CXCR6 block 6, CCR6 antagonist 16 and EBI2 antag 2.
For COc1cc2ccccc2cc1C(=O)Nc1ccc(N2CCN(C(=O)C(C)C)CC2)cc1 the results were APJ ag 20*, APJ antagonist -29, CXCR6 block 6, CCR6 antagonist 1, EBI2 antag 21 and APJ ag conf 11.
`N=C1/C(=C\c2ccc(OC(=O)c3ccccc3Cl)cc2)C(=O)N=C2SC(N3CCOCC3)=NN12` gave APJ ag -16, APJ antagonist 17, CXCR6 block 11, CCR6 antagonist 36 and EBI2 antag 1.
For CC1=C(c2ccc(C)cc2)[N+](=O)C(C)(C)N1[O-] the results were APJ ag 10*, APJ antagonist -126, CXCR6 block 0, CCR6 antagonist 3, EBI2 antag -9 and APJ ag conf 24.
Screening CCCCNC(=O)C1C(c2ccc(C(F)(F)F)cc2)=Nc2ccccc2N1C(=O)c1cccc2ccccc12 (stereo not drawn) returned EBI2 antag 5.
`Cc1cc(C)c2sc(N(CCCN(C)C)C(=O)c3ccc(S(=O)(=O)N4CCc5ccccc5C4)cc3)nc2c1` gave APJ ag 66*, APJ antagonist -9, CXCR6 block -3, EBI2 antag -3 and APJ ag conf 45*.
`O=C(C[n+]1ccccc1)N/N=C/c1cc(Br)cc(Br)c1O` gave APJ ag -4, APJ antagonist 9, CXCR6 block 7, CCR6 antagonist 21 and EBI2 antag 10.
